Entries after “also recorded” stand apart in the source; their conditions may differ. Where no end group is shown, it is not given here.
Test system: A549 cells
Test: Cytotoxicity assay
Assay type: cell-based, human
In short: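 A549 cells (ATCC) seeded in 96-well plates at 5 × 10^3 cells per mL, grown 24 h. Medium replaced with matched concentrations (up to 160 μg mL−1) of free drug or peptide-nanocage-encapsulated drug (pH 8.09). Nanocages were made by emulsifying drug in chloroform into 1 mM peptide/PBS pH 7.4. After 24 h, CCK-8 added for 3 h; OD 450 nm read. Viability = (ODtest − ODblank)/(ODcontrol − ODblank) × 100%.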

Compound	cell survival rate (160 μg mL^−1, 24 h culture, CCK-8, OD 450 nm)	cytotoxicity (in words) (24 h culture, CCK-8)
CC(=O)O[C@H]1C(=O)[C@@]2(C)[C@H]([C@H](OC(=O)c3ccccc3)[C@]3(O)C[C@H](OC(=O)[C@H](O)[C@@H](NC(=O)c4ccccc4)c4ccccc4)C(C)=C1C3(C)C)[C@]1(OC(C)=O)CO[C@@H]1C[C@@H]2O [PTX, Paclitaxel, reference compound]	approximately 60%	–
GNNQQNYPKKPGNNQQNY [GSLP, GNNQQNY-PKKP-GNNQQNY]	–	not concentration-dependent toxic; also recorded: do not exhibit cytotoxicity
